Test results reported in ChEMBL document CHEMBL3734725, “Design, synthesis and preliminary biological studies of pyrrolidine derivatives as Mcl-1 inhibitors” (Bioorg Med Chem, 2015).

Tests used:
[1] = biological target: Induced myeloid leukemia cell differentiation protein Mcl-1 (Homo sapiens, UniProt Q07820); assay: Competitive binding affinity to Mcl-1 (unknown origin) using 5-FAM-Bid-BH3 peptide preincubated for 30 mins before 5-FAM-Bid-BH3 peptide addition and measured 20 mins after 5-FAM-Bid-BH3 peptide addition by fluorescence polarization assay
Induced myeloid leukemia cell differentiation protein Mcl-1, sequence (Q07820 whole entry): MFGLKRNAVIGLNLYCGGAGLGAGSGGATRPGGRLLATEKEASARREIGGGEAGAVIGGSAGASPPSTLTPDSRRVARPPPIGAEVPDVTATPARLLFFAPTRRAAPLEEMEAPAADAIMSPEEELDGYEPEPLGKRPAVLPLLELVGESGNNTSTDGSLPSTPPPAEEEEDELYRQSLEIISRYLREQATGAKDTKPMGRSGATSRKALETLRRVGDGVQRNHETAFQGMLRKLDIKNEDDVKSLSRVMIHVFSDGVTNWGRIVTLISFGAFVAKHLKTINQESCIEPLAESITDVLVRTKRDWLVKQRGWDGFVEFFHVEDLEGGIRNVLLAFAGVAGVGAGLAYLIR
In short: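 Mcl-1 preincubated 30 min at room temperature with compound in PBS (pH 7.3; 140 mM NaCl, 2.7 mM KCl, 1.8 mM KH₂PO₄). IC50 fitted, Ki calculated; three separate experiments.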

[2] = test system: K562; assay: Antiproliferative activity against human K562 cells after 48 hrs by MTT assay; type: functional, cell-based; details: K562, 48 h
In short: (§1)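 Cells grown in RPMI1640 with 10% fetal bovine serum at 37 °C, 5% CO₂. Log-phase cells seeded at 5000 per well and incubated 12 h, then exposed to a range of compound concentrations for 48 h. MTT (5 mg/mL) added for 4 h, medium removed, formazan dissolved in DMSO, absorbance read. IC50 reported.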

[3] = biological target: Bcl-2-like protein 1 (Homo sapiens, UniProt Q07817); assay: Competitive binding affinity to Bcl-XL (unknown origin) using 5-FAM-Bid-BH3 peptide preincubated for 30 mins before 5-FAM-Bid-BH3 peptide addition and measured 20 mins after 5-FAM-Bid-BH3 peptide addition by fluorescence polarization assayy
Bcl-2-like protein 1, sequence (Q07817 whole entry): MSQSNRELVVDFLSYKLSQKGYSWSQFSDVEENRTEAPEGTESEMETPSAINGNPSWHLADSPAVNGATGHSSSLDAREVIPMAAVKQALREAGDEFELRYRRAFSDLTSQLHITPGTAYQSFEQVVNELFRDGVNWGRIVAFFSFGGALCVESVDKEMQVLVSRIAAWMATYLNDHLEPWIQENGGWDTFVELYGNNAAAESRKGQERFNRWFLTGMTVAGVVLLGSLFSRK
In short: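 Same FP competition with FAM-Bid-BH3 peptide at 10 nM final in PBS pH 7.3. Protein and compound preincubated 30 min at room temperature. Final Bcl-2 376 nM, final Bcl-XL 170 nM. Polarization read at ex 485/em 535 nm in triplicate. IC50 fitted, then converted to Ki.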

[4] = biological target: Apoptosis regulator Bcl-2 (Homo sapiens, UniProt P10415); assay: Competitive binding affinity to Bcl-2 (unknown origin) using 5-FAM-Bid-BH3 peptide preincubated for 30 mins before 5-FAM-Bid-BH3 peptide addition and measured 20 mins after 5-FAM-Bid-BH3 peptide addition by fluorescence polarization assay
Apoptosis regulator Bcl-2, sequence (P10415 whole entry): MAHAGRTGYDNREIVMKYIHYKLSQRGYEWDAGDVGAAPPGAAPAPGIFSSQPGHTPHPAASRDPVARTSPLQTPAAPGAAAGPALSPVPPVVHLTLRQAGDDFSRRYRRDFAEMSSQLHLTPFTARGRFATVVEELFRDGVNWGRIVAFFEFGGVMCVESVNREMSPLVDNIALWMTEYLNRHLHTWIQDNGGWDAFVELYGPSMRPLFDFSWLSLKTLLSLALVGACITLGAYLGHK
In short: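 Same FP competition with FAM-Bid-BH3 peptide at 10 nM final in PBS pH 7.3. Protein and compound preincubated 30 min at room temperature. IC50 fitted, then converted to Ki.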

[5] = Antiproliferative activity against human PC3 cells after 48 hrs by MTT assay; type: functional, cell-based; details: PC-3, 48 h; in short: as §1
[6] = test system: MDA-MB-231; assay: Antiproliferative activity against human MDA-MB-231 cells after 48 hrs by MTT assay; type: functional, cell-based; details: MDA-MB-231, 48 h; in short: as §1

In the case of `CC(C)[C@H](NC(=O)[C@@H]1C[C@H](Oc2ccc(-c3ccccc3)cc2)CN1C(=O)OC(C)(C)C)C(=O)O`, the Ki [1] is reported as over 10 µM.
Compound `Cc1ccc(-c2ccc(O[C@H]3C[C@@H](C(=O)N[C@@H](Cc4ccccc4)C(=O)NS(=O)(=O)c4ccc(C)cc4)N(C(=O)OC(C)(C)C)C3)cc2)cc1` has a Ki [1] of 1.9 µM.
`Cc1ccc(-c2ccc(O[C@H]3C[C@@H](C(=O)N[C@@H](Cc4ccccc4)C(=O)NS(=O)(=O)c4ccc(Cl)c([N+](=O)[O-])c4)N(C(=O)OC(C)(C)C)C3)cc2)cc1` gave an IC50 [2] of 22.4 µM, a Ki [3] of 8.7 µM and a Ki [4] of 4.6 µM. For the same compound, the IC50 [5] was 13.5 µM and the IC50 [6] was 15.4 µM.
With `CC(C)(C)OC(=O)N1C[C@@H](Oc2ccc(-c3ccccc3)cc2)C[C@H]1C(=O)N[C@@H](Cc1ccc(Br)cc1)C(=O)NS(=O)(=O)c1ccc(Cl)c([N+](=O)[O-])c1` the IC50 [2] was 23 µM, the Ki [3] was 2.2 µM and the Ki [4] was 0.93 µM. For the same compound, the IC50 [5] was 10.7 µM and the IC50 [6] was 13.6 µM.
In the case of `CC(C)(C)OC(=O)N1C[C@@H](Oc2ccc(Br)cc2)C[C@H]1C(=O)N[C@@H](Cc1ccccc1)C(=O)O`, the Ki [1] is reported as over 10 µM.
`CC(C)[C@H](NC(=O)[C@@H]1C[C@H](Oc2ccc(Br)cc2)CN1C(=O)OC(C)(C)C)C(=O)O` showed a Ki [1] of over 10 µM.
`CC(C)C[C@H](NC(=O)[C@@H]1C[C@H](Oc2ccc(-c3ccccc3)cc2)CN1C(=O)OC(C)(C)C)C(=O)O` showed a Ki [1] of over 10 µM.
`CC(C)(C)OC(=O)N1C[C@@H](Oc2ccc(-c3ccccc3)cc2)C[C@H]1C(=O)N[C@@H](Cc1ccc(Br)cc1)C(=O)NS(=O)(=O)c1ccccc1` showed a Ki [1] of 1.2 µM.
`Cc1ccc(-c2ccc(O[C@H]3C[C@@H](C(=O)N[C@@H](Cc4ccccc4)C(=O)NS(=O)(=O)c4ccccc4)N(C(=O)OC(C)(C)C)C3)cc2)cc1` gave a Ki [1] of 1.6 µM.
For `Cc1ccc(S(=O)(=O)NC(=O)[C@H](Cc2ccc(Br)cc2)NC(=O)[C@@H]2C[C@H](Oc3ccc(-c4ccccc4)cc3)CN2C(=O)OC(C)(C)C)cc1`, the Ki [1] was 0.99 µM.
Compound `CC(C)(C)OC(=O)N1C[C@@H](Oc2ccc(-c3ccccc3)cc2)C[C@H]1C(=O)N[C@@H](Cc1c[nH]c2ccccc12)C(=O)NS(=O)(=O)c1ccccc1` has a Ki [1] of 3.2 µM.
`CC(C)(C)OC(=O)N1C[C@@H](Oc2ccc(-c3ccccc3)cc2)C[C@H]1C(=O)N[C@H](C(=O)O)c1ccccc1` gave a Ki [1] of over 10 µM.
Work on `CC(C)(C)OC(=O)N1C[C@@H](Oc2ccc(-c3ccccc3)cc2)C[C@H]1C(=O)NCC(=O)O` yielded a Ki [1] of over 10 µM.
`Cc1ccc(S(=O)(=O)NC(=O)[C@H](Cc2ccccc2)NC(=O)[C@@H]2C[C@H](Oc3ccc(-c4ccccc4)cc3)CN2C(=O)OC(C)(C)C)cc1` showed a Ki [1] of 3.3 µM.
In the case of `CC(C)(C)OC(=O)N1C[C@@H](Oc2ccc(-c3ccccc3)cc2)C[C@H]1C(=O)N[C@@H](Cc1ccccc1)C(=O)O`, the Ki [1] is reported as 8.4 µM.
In the case of `CC(C)(C)OC(=O)N1C[C@@H](Oc2ccc(Br)cc2)C[C@H]1C(=O)N[C@H](C(=O)O)c1ccccc1`, the Ki [1] is reported as over 10 µM.
For `CC(C)(C)OC(=O)N1C[C@@H](Oc2ccc(Br)cc2)C[C@H]1C(=O)NCC(=O)O`, the Ki [1] was over 10 µM.
In the case of `Cc1ccc(-c2ccc(O[C@H]3C[C@@H](C(=O)N[C@@H](Cc4ccc(Br)cc4)C(=O)NS(=O)(=O)c4ccc(Cl)c([N+](=O)[O-])c4)N(C(=O)OC(C)(C)C)C3)cc2)cc1`, the IC50 [2] is reported as 22.1 µM, the Ki [3] is reported as 1.2 µM and the Ki [4] is reported as 0.55 µM. It also gave an IC50 [5] of 13.8 µM and an IC50 [6] of 14.9 µM.
With `CC(C)C[C@H](NC(=O)[C@@H]1C[C@H](Oc2ccc(Br)cc2)CN1C(=O)OC(C)(C)C)C(=O)O` the Ki [1] was over 10 µM.
`CC(C)(C)OC(=O)N1C[C@@H](Oc2ccc(-c3ccc(Cl)cc3)cc2)C[C@H]1C(=O)N[C@@H](Cc1ccc(Br)cc1)C(=O)NS(=O)(=O)c1ccc(Cl)c([N+](=O)[O-])c1` gave an IC50 [2] of 21.9 µM, a Ki [3] of 2.1 µM and a Ki [4] of 0.83 µM. The IC50 [5] was 11.2 µM and the IC50 [6] was 15.8 µM.
`Cc1cc2c(C(C)C)c(O)c(O)c(C=O)c2c(O)c1-c1c(C)cc2c(C(C)C)c(O)c(O)c(C=O)c2c1O` [GOSSYPOL] gave an IC50 [2] of 5.91 µM, a Ki [1] of 0.39 µM and a Ki [3] of 0.77 µM. It also gave an IC50 [5] of 5.78 µM and an IC50 [6] of 9.42 µM.
